Reference: ChEMBL document CHEMBL2434935, “Design, syntheses, and characterization of pharmacophore based chemokine receptor CCR5 antagonists as anti prostate cancer agents” (Eur J Med Chem, 2013)
Activity calls are given as the source filed them. No cut-off for these calls is given here.

Test system: not listed separately
Experiment: Cytotoxicity against mouse NIH/3T3 cells after 48 hrs by neutral red dye uptake assay
Format: cell-based, NIH3T3
Details: read-out: TC50
How it was run: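 NIH-3T3 mouse embryonic fibroblasts grown in medium with 10% newborn calf serum and 1% penicillin:streptomycin. Compounds at various concentrations in DMEM dilution medium for 48 h. After HBSS wash, neutral red 25 µg/mL in DMEM/5% NBCS for 3 ± 0.1 h. Dye extracted with 50% ethanol/1% acetic acid, shaken 20 min, absorbance 540 nm. TC50 by non-linear regression.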

SMILES | CC50 at 48 h
COc1ccc(C2CCN(Cc3ccc(N)cc3)CC2)cc1NC(=O)c1cnccn1 | > 100 µM
COc1ccc(C2CCN(Cc3ccc(NC(C)=O)cc3)CC2)cc1NC(=O)c1ccccc1 | 92.2 µM
CCOc1ccc(C2CCN(Cc3ccc(N(CC)CC)cc3)CC2)cc1NC(=O)c1ccccc1 | 49.5 µM
CCOc1ccc(C2CCN(Cc3ccc(NC(C)=O)cc3)CC2)cc1NC(=O)c1cnccn1 | > 100 µM
CCOc1ccc(C2CCN(Cc3ccc([N+](=O)[O-])cc3)CC2)cc1NC(=O)c1cnccn1 | > 100 µM
CCOc1ccc(C2CCN(Cc3ccc(N(CC)CC)cc3)CC2)cc1NC(=O)c1cnccn1 | 46.9 µM

Target: T1, C-C chemokine receptor type 5 (Homo sapiens, UniProt P51681)
Experiment: Agonist activity at CCR5 (unknown origin) expressed in MOLT4 cells transfected with Gqi5 assessed as induction of calcium ion mobilization after 15 mins by microplate reader method
Format: functional, cell-based
Details: MOLT-4
How it was run: (§1)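 CCR5-MOLT-4 cells transfected with Gqi5 (Lipofectamine 2000), kept in RPMI 1640/10% FBS with penicillin, streptomycin and 1 mg/mL G418 at 37 °C, 5% CO2. At 48 h post-transfection the cells were resuspended in 50:1 HBSS:HEPES buffer and loaded with Fluo4-AM plus probenecid for 45 min. Ligands were added at varying concentrations for 15 min, then RANTES or buffer was added at 16 s. Fluorescence was read at 494/516 nm for 120 s.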
Target sequence in this assay (P51681 whole entry, looked up): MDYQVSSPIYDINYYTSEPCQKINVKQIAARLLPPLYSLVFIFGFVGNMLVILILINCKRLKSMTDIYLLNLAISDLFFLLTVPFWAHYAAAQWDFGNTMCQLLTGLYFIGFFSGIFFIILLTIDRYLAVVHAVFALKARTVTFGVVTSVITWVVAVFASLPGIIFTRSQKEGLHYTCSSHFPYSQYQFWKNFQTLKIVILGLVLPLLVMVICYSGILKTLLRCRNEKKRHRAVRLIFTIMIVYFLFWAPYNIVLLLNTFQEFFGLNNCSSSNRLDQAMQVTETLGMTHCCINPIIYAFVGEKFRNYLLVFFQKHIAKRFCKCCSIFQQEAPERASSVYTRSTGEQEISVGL

SMILES | Activity
COc1ccc(C2CCN(Cc3ccc(NC(C)=O)cc3)CC2)cc1NC(=O)c1cnccn1 | inactive
COc1ccc(C2CCN(Cc3ccc(N)cc3)CC2)cc1NC(=O)c1cnccn1 | inactive
COc1ccc(C2CCN(Cc3ccc(N)cc3)CC2)cc1NC(=O)c1ccccc1 | inactive
CC(C)Oc1ccc(C2CCN(Cc3ccc(N)cc3)CC2)cc1NC(=O)c1ccccc1 | inactive
COc1ccc(C2CCN(Cc3ccc(NC(C)=O)cc3)CC2)cc1NC(=O)c1ccccc1 | inactive
CC(=O)Nc1ccc(CN2CCC(c3ccc(OC(C)C)c(NC(=O)c4cnccn4)c3)CC2)cc1 | inactive
CC(C)Oc1ccc(C2CCN(Cc3ccc([N+](=O)[O-])cc3)CC2)cc1NC(=O)c1ccccc1 | inactive
CCOc1ccc(C2CCN(Cc3ccc(N(CC)CC)cc3)CC2)cc1NC(=O)c1ccccc1 | inactive
CCOc1ccc(C2CCN(Cc3ccc([N+](=O)[O-])cc3)CC2)cc1NC(=O)c1ccccc1 | inactive
CCOc1ccc(C2CCN(Cc3ccc(NC(C)=O)cc3)CC2)cc1NC(=O)c1ccccc1 | inactive
CCOc1ccc(C2CCN(Cc3ccc(N)cc3)CC2)cc1NC(=O)c1ccccc1 | inactive
CC(=O)Nc1ccc(CN2CCC(c3ccc(OC(C)C)c(NC(=O)c4ccccc4)c3)CC2)cc1 | inactive
CCN(CC)c1ccc(CN2CCC(c3ccc(OC(C)C)c(NC(=O)c4ccccc4)c3)CC2)cc1 | inactive
CC(C)Oc1ccc(C2CCN(Cc3ccc(N)cc3)CC2)cc1NC(=O)c1cnccn1 | inactive
CCOc1ccc(C2CCN(Cc3ccc(N)cc3)CC2)cc1NC(=O)c1cnccn1 | inactive
CCOc1ccc(C2CCN(Cc3ccc(NC(C)=O)cc3)CC2)cc1NC(=O)c1cnccn1 | inactive
CCN(CC)c1ccc(CN2CCC(c3ccc(OC)c(NC(=O)c4ccccc4)c3)CC2)cc1 | inactive
CCOc1ccc(C2CCN(Cc3ccc([N+](=O)[O-])cc3)CC2)cc1NC(=O)c1cnccn1 | inactive
COc1ccc(C2CCN(Cc3ccc([N+](=O)[O-])cc3)CC2)cc1NC(=O)c1cnccn1 | inactive
CCOc1ccc(C2CCN(Cc3ccc(N(CC)CC)cc3)CC2)cc1NC(=O)c1cnccn1 | inactive
COc1ccc(C2CCN(Cc3ccc([N+](=O)[O-])cc3)CC2)cc1NC(=O)c1ccccc1 | inactive
CCN(CC)c1ccc(CN2CCC(c3ccc(OC)c(NC(=O)c4cnccn4)c3)CC2)cc1 | inactive
CCN(CC)c1ccc(CN2CCC(c3ccc(OC(C)C)c(NC(=O)c4cnccn4)c3)CC2)cc1 | inactive
CC(C)Oc1ccc(C2CCN(Cc3ccc([N+](=O)[O-])cc3)CC2)cc1NC(=O)c1cnccn1 | inactive

Test system: M12
Experiment: (§2) Antiproliferative activity against human M12 cells after 72 hrs by WST-1 assay
Format: functional
Details: not given
How it was run: (§3)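 PC-3 cells kept in serum-free RPMI with L-glutamine, ITS and gentamicin plus 10% FBS. M12 cells got 5% FBS, then after 24 h serum-free medium with 0.01% EGF. Cells plated at 1000/well; after 24 h, drugs added at various concentrations in PBS (controls PBS) for 72 h. Medium then replaced with serum-free medium:WST-1 9:1, absorbance read after 3 h. Non-linear regression fit; mean ± S.E.M., ≥3 experiments in triplicate.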

SMILES | Activity
COc1ccc(C2CCN(Cc3ccc(N)cc3)CC2)cc1NC(=O)c1cnccn1 | Dose-dependent effect
COc1ccc(C2CCN(Cc3ccc(NC(C)=O)cc3)CC2)cc1NC(=O)c1ccccc1 | Dose-dependent effect
CCOc1ccc(C2CCN(Cc3ccc(N(CC)CC)cc3)CC2)cc1NC(=O)c1ccccc1 | Dose-dependent effect
CCOc1ccc(C2CCN(Cc3ccc(NC(C)=O)cc3)CC2)cc1NC(=O)c1cnccn1 | Dose-dependent effect
CCOc1ccc(C2CCN(Cc3ccc([N+](=O)[O-])cc3)CC2)cc1NC(=O)c1cnccn1 | Dose-dependent effect
CCOc1ccc(C2CCN(Cc3ccc(N(CC)CC)cc3)CC2)cc1NC(=O)c1cnccn1 | Dose-dependent effect

Test system: not listed separately
Experiment: as §2
Format: functional
Details: M12, 72 h, read-out: ED50 (the source's name)
How it was run: as §3

SMILES | EC50
COc1ccc(C2CCN(Cc3ccc(N)cc3)CC2)cc1NC(=O)c1cnccn1 | 73.7 µM
COc1ccc(C2CCN(Cc3ccc(NC(C)=O)cc3)CC2)cc1NC(=O)c1ccccc1 | 79.9 µM
CCOc1ccc(C2CCN(Cc3ccc(N(CC)CC)cc3)CC2)cc1NC(=O)c1ccccc1 | 15.9 µM
CCOc1ccc(C2CCN(Cc3ccc(NC(C)=O)cc3)CC2)cc1NC(=O)c1cnccn1 | 58 µM
CCOc1ccc(C2CCN(Cc3ccc(N(CC)CC)cc3)CC2)cc1NC(=O)c1cnccn1 | 18.7 µM

Test system: PC-3
Experiment: Antiproliferative activity against human PC3 cells after 72 hrs by WST-1 assay
Format: functional
Details: not given
How it was run: as §3

SMILES | Activity
COc1ccc(C2CCN(Cc3ccc(N)cc3)CC2)cc1NC(=O)c1cnccn1 | Dose-dependent effect
COc1ccc(C2CCN(Cc3ccc(NC(C)=O)cc3)CC2)cc1NC(=O)c1ccccc1 | Dose-dependent effect
CCOc1ccc(C2CCN(Cc3ccc(N(CC)CC)cc3)CC2)cc1NC(=O)c1ccccc1 | Dose-dependent effect
CCOc1ccc(C2CCN(Cc3ccc(NC(C)=O)cc3)CC2)cc1NC(=O)c1cnccn1 | Dose-dependent effect
CCOc1ccc(C2CCN(Cc3ccc([N+](=O)[O-])cc3)CC2)cc1NC(=O)c1cnccn1 | Dose-dependent effect
CCOc1ccc(C2CCN(Cc3ccc(N(CC)CC)cc3)CC2)cc1NC(=O)c1cnccn1 | Dose-dependent effect

Same assay, conditions: PC-3, 72 h, read-out: ED50 (the source's name)

SMILES | EC50
COc1ccc(C2CCN(Cc3ccc(N)cc3)CC2)cc1NC(=O)c1cnccn1 | 72.3 µM
COc1ccc(C2CCN(Cc3ccc(NC(C)=O)cc3)CC2)cc1NC(=O)c1ccccc1 | 60 µM
CCOc1ccc(C2CCN(Cc3ccc(N(CC)CC)cc3)CC2)cc1NC(=O)c1ccccc1 | 86.6 µM
CCOc1ccc(C2CCN(Cc3ccc(NC(C)=O)cc3)CC2)cc1NC(=O)c1cnccn1 | 50 µM
CCOc1ccc(C2CCN(Cc3ccc([N+](=O)[O-])cc3)CC2)cc1NC(=O)c1cnccn1 | 109 µM
CCOc1ccc(C2CCN(Cc3ccc(N(CC)CC)cc3)CC2)cc1NC(=O)c1cnccn1 | 77 µM

Target: T1, C-C chemokine receptor type 5
Experiment: Antagonist activity at CCR5 (unknown origin) expressed in MOLT4 cells transfected with Gqi5 assessed as inhibition of RANTES-induced calcium ion mobilization after 15 mins by microplate reader method
Format: functional, cell-based, MOLT-4
Details: not given
How it was run: as §1

SMILES | IC50
COc1ccc(C2CCN(Cc3ccc(NC(C)=O)cc3)CC2)cc1NC(=O)c1cnccn1 | 59 µM
COc1ccc(C2CCN(Cc3ccc(N)cc3)CC2)cc1NC(=O)c1cnccn1 | 38.8 µM
COc1ccc(C2CCN(Cc3ccc(N)cc3)CC2)cc1NC(=O)c1ccccc1 | 77 µM
CC(C)Oc1ccc(C2CCN(Cc3ccc(N)cc3)CC2)cc1NC(=O)c1ccccc1 | 66.2 µM
COc1ccc(C2CCN(Cc3ccc(NC(C)=O)cc3)CC2)cc1NC(=O)c1ccccc1 | 70.8 µM
CC(=O)Nc1ccc(CN2CCC(c3ccc(OC(C)C)c(NC(=O)c4cnccn4)c3)CC2)cc1 | 88.1 µM
CC(C)Oc1ccc(C2CCN(Cc3ccc([N+](=O)[O-])cc3)CC2)cc1NC(=O)c1ccccc1 | 45 µM
CCOc1ccc(C2CCN(Cc3ccc(N(CC)CC)cc3)CC2)cc1NC(=O)c1ccccc1 | 64 µM
CCOc1ccc(C2CCN(Cc3ccc([N+](=O)[O-])cc3)CC2)cc1NC(=O)c1ccccc1 | 28 µM
CCOc1ccc(C2CCN(Cc3ccc(NC(C)=O)cc3)CC2)cc1NC(=O)c1ccccc1 | 115 µM
CCOc1ccc(C2CCN(Cc3ccc(N)cc3)CC2)cc1NC(=O)c1ccccc1 | 63 µM
CC(=O)Nc1ccc(CN2CCC(c3ccc(OC(C)C)c(NC(=O)c4ccccc4)c3)CC2)cc1 | 92.2 µM
CCN(CC)c1ccc(CN2CCC(c3ccc(OC(C)C)c(NC(=O)c4ccccc4)c3)CC2)cc1 | 138 µM
CC(C)Oc1ccc(C2CCN(Cc3ccc(N)cc3)CC2)cc1NC(=O)c1cnccn1 | 77.8 µM
CCOc1ccc(C2CCN(Cc3ccc(N)cc3)CC2)cc1NC(=O)c1cnccn1 | 43.5 µM
CCOc1ccc(C2CCN(Cc3ccc(NC(C)=O)cc3)CC2)cc1NC(=O)c1cnccn1 | 47 µM
CCN(CC)c1ccc(CN2CCC(c3ccc(OC)c(NC(=O)c4ccccc4)c3)CC2)cc1 | 90 µM
CCOc1ccc(C2CCN(Cc3ccc([N+](=O)[O-])cc3)CC2)cc1NC(=O)c1cnccn1 | 61 µM
COc1ccc(C2CCN(Cc3ccc([N+](=O)[O-])cc3)CC2)cc1NC(=O)c1cnccn1 | 73 µM
CCOc1ccc(C2CCN(Cc3ccc(N(CC)CC)cc3)CC2)cc1NC(=O)c1cnccn1 | 51.8 µM
COc1ccc(C2CCN(Cc3ccc([N+](=O)[O-])cc3)CC2)cc1NC(=O)c1ccccc1 | 28.7 µM
CCN(CC)c1ccc(CN2CCC(c3ccc(OC)c(NC(=O)c4cnccn4)c3)CC2)cc1 | 56 µM
CCN(CC)c1ccc(CN2CCC(c3ccc(OC(C)C)c(NC(=O)c4cnccn4)c3)CC2)cc1 | 61 µM
CC(C)Oc1ccc(C2CCN(Cc3ccc([N+](=O)[O-])cc3)CC2)cc1NC(=O)c1cnccn1 | 65.7 µM

Same assay, conditions: MOLT-4

SMILES | inhibition
COc1ccc(C2CCN(Cc3ccc(NC(C)=O)cc3)CC2)cc1NC(=O)c1cnccn1 | Dose-dependent effect
COc1ccc(C2CCN(Cc3ccc(N)cc3)CC2)cc1NC(=O)c1cnccn1 | Dose-dependent effect
COc1ccc(C2CCN(Cc3ccc(N)cc3)CC2)cc1NC(=O)c1ccccc1 | Dose-dependent effect
CC(C)Oc1ccc(C2CCN(Cc3ccc(N)cc3)CC2)cc1NC(=O)c1ccccc1 | Dose-dependent effect
COc1ccc(C2CCN(Cc3ccc(NC(C)=O)cc3)CC2)cc1NC(=O)c1ccccc1 | Dose-dependent effect
CC(=O)Nc1ccc(CN2CCC(c3ccc(OC(C)C)c(NC(=O)c4cnccn4)c3)CC2)cc1 | Dose-dependent effect
CC(C)Oc1ccc(C2CCN(Cc3ccc([N+](=O)[O-])cc3)CC2)cc1NC(=O)c1ccccc1 | Dose-dependent effect
CCOc1ccc(C2CCN(Cc3ccc(N(CC)CC)cc3)CC2)cc1NC(=O)c1ccccc1 | Dose-dependent effect
CCOc1ccc(C2CCN(Cc3ccc([N+](=O)[O-])cc3)CC2)cc1NC(=O)c1ccccc1 | Dose-dependent effect
CCOc1ccc(C2CCN(Cc3ccc(NC(C)=O)cc3)CC2)cc1NC(=O)c1ccccc1 | Dose-dependent effect
CCOc1ccc(C2CCN(Cc3ccc(N)cc3)CC2)cc1NC(=O)c1ccccc1 | Dose-dependent effect
CC(=O)Nc1ccc(CN2CCC(c3ccc(OC(C)C)c(NC(=O)c4ccccc4)c3)CC2)cc1 | Dose-dependent effect
CCN(CC)c1ccc(CN2CCC(c3ccc(OC(C)C)c(NC(=O)c4ccccc4)c3)CC2)cc1 | Dose-dependent effect
CC(C)Oc1ccc(C2CCN(Cc3ccc(N)cc3)CC2)cc1NC(=O)c1cnccn1 | Dose-dependent effect
CCOc1ccc(C2CCN(Cc3ccc(N)cc3)CC2)cc1NC(=O)c1cnccn1 | Dose-dependent effect
CCOc1ccc(C2CCN(Cc3ccc(NC(C)=O)cc3)CC2)cc1NC(=O)c1cnccn1 | Dose-dependent effect
CCN(CC)c1ccc(CN2CCC(c3ccc(OC)c(NC(=O)c4ccccc4)c3)CC2)cc1 | Dose-dependent effect
CCOc1ccc(C2CCN(Cc3ccc([N+](=O)[O-])cc3)CC2)cc1NC(=O)c1cnccn1 | Dose-dependent effect
COc1ccc(C2CCN(Cc3ccc([N+](=O)[O-])cc3)CC2)cc1NC(=O)c1cnccn1 | Dose-dependent effect
CCOc1ccc(C2CCN(Cc3ccc(N(CC)CC)cc3)CC2)cc1NC(=O)c1cnccn1 | Dose-dependent effect
COc1ccc(C2CCN(Cc3ccc([N+](=O)[O-])cc3)CC2)cc1NC(=O)c1ccccc1 | Dose-dependent effect
CCN(CC)c1ccc(CN2CCC(c3ccc(OC)c(NC(=O)c4cnccn4)c3)CC2)cc1 | Dose-dependent effect
CCN(CC)c1ccc(CN2CCC(c3ccc(OC(C)C)c(NC(=O)c4cnccn4)c3)CC2)cc1 | Dose-dependent effect
CC(C)Oc1ccc(C2CCN(Cc3ccc([N+](=O)[O-])cc3)CC2)cc1NC(=O)c1cnccn1 | Dose-dependent effect
